Laboratory results reported in ChEMBL document CHEMBL1123247, “Nucleoside conjugates. 7. Synthesis and antitumor activity of 1-beta-D-arabinofuranosylcytosine conjugates of ether lipids” (J Med Chem, 1986).

Tests used:
[1] = test system: AMML; assay: Compound was tested for the inhibition of AMML (acute myelomonocytic leukemia); type: functional, cell-based; details: Homo sapiens
Summary of the method: (§1)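 Human leukemia and solid tumor cells in culture were exposed to compound for 48 h. Viability was scored by trypan blue dye exclusion. IC50 (50% inhibition) was estimated from response curves of three separate experiments.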

[2] = test system: CML/BC; assay: Compound was tested for the inhibition of CML/BC(chronic myeloid leukemia, blast crisis); type: functional, cell-based; details: Homo sapiens; summary of the method: as §1
[3] = test system: Glioblastoma cell line; assay: Compound was tested for the inhibition of glioblastoma; type: functional, cell-based; details: Homo sapiens; summary of the method: as §1
[4] = test system: HL-60; assay: Compound was tested for the inhibition of human HL60 Leukemia; type: functional, cell-based; summary of the method: as §1
[5] = test system: L1210; assay: Antitumor activity was determined against the ip implanted L1210 leukemia in mice by range in survival days at 5 mg/kg (treatment of 1-5qd schedule) dosage; Range is 8-9; type: functional, Mus musculus; details: route intraperitoneal
Summary of the method: (§2)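 DBA/2J mice, 23-28 g, in groups of 6, were inoculated ip with 1×10^6 L1210 cells on day 0. Dosing was ip starting 24 h later on the stated daily schedules. Conjugates were given as sonicated solutions and reference prodrugs as suspensions in 0.9% NaCl with 0.5% Tween-80. Mice were observed daily until death or 45 days. Median survival T/C was calculated from survivors per NCI protocols.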

[6] = test system: L1210; assay: Antitumor activity against the ip implanted L1210 leukemia in mice expressed as optimal dose (1-5qd treatment schedule) required to produce greatest increase in life span was determined; type: functional, Mus musculus
Summary of the method: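 DBA/2J mice, groups of 6 (23-28 g), were inoculated ip with 1 × 10^6 L1210 cells on day 0. Dosing was ip from 24 h, in 0.9% NaCl with 0.5% Tween-80 (sonicated solution or suspension). Mice were observed daily until death or day 45. Median survival T/C followed NCI protocols, and ILS = (T/C − 1) × 100. Active range means doses giving ILS ≥25%; optimal dose means greatest ILS.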

[7] = test system: L1210; assay: Antitumor activity was determined against the ip implanted L1210 leukemia in mice by 45-day survivors in mice at 5 mg/kg (treatment of 1-5qd schedule) dosage; type: functional, Mus musculus; details: route intraperitoneal
Summary of the method: (§3)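 DBA/2J mice in groups of 6 (wt 23-28 g) were inoculated ip with 1×10^6 L1210 cells on day 0. Dosing was ip from 24 h, in 0.9% NaCl with 0.5% Tween-80 (conjugates sonicated), across a range of doses. Mice were observed daily until death or 45 days. Median T/C was computed from survivors per NCI protocols, and ILS = (T/C − 1)×100.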

[8] = test system: L1210; assay: Antitumor activity was determined against the ip implanted L1210 leukemia in mice by percent increase in life span at 5 mg/kg (treatment of 1-5qd schedule) dosage; type: functional, Mus musculus; details: route intraperitoneal; summary of the method: as §3
[9] = test system: L1210; assay: Antitumor activity was determined against the ip implanted L1210 leukemia in mice by percent median survival rate (treated/control) at 5 mg/kg (treatment of 1-5qd schedule) dosage; 9.0/8.0; type: functional, Mus musculus; details: route intraperitoneal; summary of the method: as §2
[10] = test system: NSCLC; assay: Compound was tested for the inhibition of non- small cell lung cancer; type: functional, cell-based; details: Homo sapiens; summary of the method: as §1
[11] = test system: Small cell lung cancer cell line; assay: Compound was tested for the inhibition of small cell lung cancer; type: functional, cell-based; details: Homo sapiens; summary of the method: as §1

Molecule CCCCCCCCCCCCCCCCCCOC[C@H](COP(=O)([O-])OCC[N+](C)(C)C)OC [(R)-EDELFOSINE] has an IC50 [1] of 3.3 µM, an IC50 [2] of 1.5 µM and an IC50 [3] of 20 µM. For the same molecule, the IC50 [4] was 2.5 µM, the Range [5] was 8 and the Optimal dose [6] was 5 mg/kg/day. It also gave a Survivors [7] of 0, an ILS [8] of 13 and a T/C [9] of 9%. It also gave an IC50 [10] of 21 µM and an IC50 [11] of 24 µM.
